From PubChem BioAssay
Shown are actives, neighbours in structure and some others; about 1.9% of the full set was active somewhere.
Hck Nef HTS: inhibitors of human Hck kinase activated by Nef; Recombinant Hck-YEEI plus Nef, Z-Lyte FRET kinase assay; inhibition, % at 20 µM; 0.68% of 220,000 active;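 active = Hck-Nef kinase inhibition above about 50%, limit read from the data; inactive = inhibition below that limit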
Target sequence (P08631 whole entry, looked up): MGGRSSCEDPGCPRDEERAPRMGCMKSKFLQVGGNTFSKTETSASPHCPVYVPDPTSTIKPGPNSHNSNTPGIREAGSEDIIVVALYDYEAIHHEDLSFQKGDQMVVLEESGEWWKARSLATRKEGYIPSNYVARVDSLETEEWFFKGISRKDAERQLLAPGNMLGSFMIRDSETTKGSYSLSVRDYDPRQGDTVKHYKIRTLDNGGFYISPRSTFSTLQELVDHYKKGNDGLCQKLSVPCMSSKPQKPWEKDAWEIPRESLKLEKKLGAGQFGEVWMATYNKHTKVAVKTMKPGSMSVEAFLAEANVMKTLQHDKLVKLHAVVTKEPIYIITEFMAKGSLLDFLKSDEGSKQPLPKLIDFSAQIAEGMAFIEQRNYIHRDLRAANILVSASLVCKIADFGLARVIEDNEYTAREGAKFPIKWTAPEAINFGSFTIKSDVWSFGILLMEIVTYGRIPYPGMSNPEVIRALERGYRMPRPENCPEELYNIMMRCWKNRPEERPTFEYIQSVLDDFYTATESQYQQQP
RanGTP-Impb inh: inhibitors of RanGTP-importin-beta interaction, primary screen, biochemical, FRET, CFP-Ran, YFP-importin-beta, homogeneous | cell-free CFP-Ran/YFP-importin-beta FRET ratio | inhibition, % (no concentration beside the values) | 1.1% of 300,000 active | AID 2216;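 active = more than half of the replicate wells show a fall in the fluorescence ratio signal beyond about 16%, limit read from the data, passing the limit was not always enough; inconclusive = exactly half of the replicate wells pass the set limit; inactive = fewer than half of replicates pass the limit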
Runt-SMMHC FRET: Runt domain-CBFb-SMMHC interaction inhibition | inhibition, % at 20 µM | Q01196+Q13951 | AID 1434 | 0.74% of 220,000 active | Cerulean-Runt/Venus-CBFb-SMMHC FRET ratio 530/480, 1 h;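 active = mean inhibition across duplicate retests at 20 µM reaching about 50%, limit read from the data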;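 note: inhibitors lower the FRET ratio by blocking Runt binding to CBFb-SMMHC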
TbHK1 inh: blocks Trypanosoma brucei hexokinase 1 activity; recombinant TbHK1, G6PDH-coupled NADH A340; inhibition, % at 10 µM; 0.11% of 220,000 active; AID 1430;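 active = inhibition of 50% or more in the single-dose primary screen; inactive = inhibition below 50%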
Runt-CBFb FRET: inhibitors of human RUNX1 Runt domain binding to CBFb; Q01196+Q13951; inhibition, % at 20 µM; Cerulean-Runt/Venus-CBFb FRET ratio 530/480, 1 h; AID 1496; 0.46% of 220,000 active;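 active = inhibition over about 50% at 20 µM in the single-dose screen, limit read from the data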
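Measured by: fluorescence energy transfer, 422 nm excitation, 530/480 nm emission; Assay system: Cerulean-Runt domain; Medium: Tris pH 7.5 buffer with BSA; Measure: loss of energy transfer signal; Controls: 5 µM unlabeled CBFb as full-inhibition high control; Incubation: protein complex preformed 1 h, compound exposure 1 h, room temperature, dark.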
YIC counter: counter-screen: alters YIC FRET probe signal | shares compounds with RanGTP-Impb inh | Purified YIC probe, intramolecular FRET ratio YFP/CFP | IC50, µM | 40% of 1,000 active;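 active = fitted half-maximal inhibitory concentration no more than tenfold above the top dose tested; inconclusive = flat fit with 30 to 70% activity, or poor fit; inactive = half-maximal concentration beyond tenfold above the top dose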
Hits are given with their value; – = inactive; ? = inconclusive; · = no result given.

SMILES	Hck Nef HTS	RanGTP-Impb inh	Runt-SMMHC FRET	TbHK1 inh	Runt-CBFb FRET	YIC counter
COc1ccc(N(CC(=O)Nc2ccccc2OC)S(=O)(=O)c2ccc(NC(C)=O)cc2)cc1	·	–	·	·	·	·
Cc1ccc(C2=CC(c3ccccc3)n3ncnc3N2)c(C)c1 (stereo not drawn)	·	18.6	·	·	·	–
OCCC1CN(Cc2cccn2-c2cccnc2)CCN1Cc1ccc(F)cc1 (stereo not drawn)	–	26.9	–	–	–	–
COc1ccc(NC(=O)COC(C)=O)cc1Cl	–	20.6	–	–	–	–
CC(C)OC(=O)c1nnn(-c2nonc2N)c1CN1CCCCCC1	–	23.5	–	–	–	–
CCn1c(SCc2nc(-c3ccccc3)no2)nnc1-c1cccs1	–	24	–	–	–	–
Cc1ccc(S(=O)(=O)/C(C#N)=C/c2c(N3CCCCC3)nc3ccccn3c2=O)cc1	–	–	–	–	–	·
CC1(C)CC(=O)CC(=Nc2ccc3[nH]c(=O)[nH]c3c2)C1	–	28.5	–	–	–	–
O=C(Nc1nonc1NC(=O)c1cccs1)c1cccs1	–	21	–	–	–	–
CC(=O)Oc1ccc(C(=O)NC(C)CCc2ccccc2)cc1 (stereo not drawn)	·	–	·	·	·	·
CC(=O)OC(C)[C@H]1CC[C@H]2[C@@H]3CC[C@H]4C[C@@H](OC(C)=O)CC[C@]4(C)C3=CC[C@]12C (stereo partly drawn)	·	–	·	·	·	·
CCCc1c2ccccc2nc2ccccc12	–	21.4	51.8	–	–	9.61
COc1ccc(-c2csc3[nH]c(=S)n(-c4ccccc4)c(=O)c23)cc1OC	–	–	–	–	–	·
O=C(O)c1c2c(nc3ccccc13)/C(=C/c1ccc(OC(F)F)cc1)CCC2	·	30.8	·	·	·	–
CCCOC(=S)NC(=O)c1sc2ccccc2c1Cl	–	31.1	–	–	–	–
CC(C)CN(C(=O)CN1CCC(C)CC1)c1c(N)n(CC(C)C)c(=O)[nH]c1=O	–	?	–	–	–	·
CCN(CC)C(=O)Oc1ccc2oc(=O)cc(-c3cc4cccc(OC)c4o3)c2c1	·	–	·	·	·	·
O=C(CSc1nnc(NC(=O)C2CC2)s1)Nc1ccc(F)cc1F	·	–	·	·	·	·
Cc1ccc(OCC(=O)N2CCCCCC2)c(C)c1	–	17	–	–	–	–
CCNc1nc(NCC)n2c(SCC(=O)Nc3ccccc3C(F)(F)F)nnc2n1	·	–	·	·	·	·
CC1=NN(C(=O)c2ccccc2)C(O)(c2ccc(Br)cc2)C1 (stereo not drawn)	–	24.3	–	–	–	–
COc1ccc(/C(O)=C2/C(=O)C(=O)N(c3ccccn3)C2c2ccc(F)cc2)cc1 (stereo not drawn)	·	–	·	·	·	·
O=C(NC1CCCCCC1)C(=S)NCCc1ccccc1	–	25	–	–	–	–
COc1ccc(S(=O)(=O)N2CCc3cc4c(cc3C2C)OCCCO4)cc1 (stereo not drawn)	·	–	·	·	·	·
Clc1ccc2c(NCc3cccs3)ncnc2c1	·	–	·	·	·	·
SMILES	Hck Nef HTS	RanGTP-Impb inh	Runt-SMMHC FRET	TbHK1 inh	Runt-CBFb FRET	YIC counter
O=C(NC(Cc1ccccc1)C(=O)O)/C(=C\c1ccc(Br)cc1)NC(=O)c1ccc(Br)o1 (stereo not drawn)	·	–	·	·	·	·
O=C(C=C=Nc1ccccc1)C(=O)N=C=Cc1ccccc1	–	–	–	–	–	·
COCCNC(=O)/C(C#N)=C/c1cn(CC(=O)NCc2ccco2)c2ccccc12	–	27.5	–	–	–	44.2
Cc1cccc(N2CCN(C(=O)c3ccc(NC4=NC5CS(=O)(=O)CC5S4)cc3)CC2C)c1 (stereo not drawn)	·	–	·	·	·	·
COc1ccc(CC(=O)NC(C)C2COc3ccccc3O2)cc1OC (stereo not drawn)	–	–	–	–	–	·
Nc1ncc(Br)cc1S(=O)(=O)Nc1cc(C(F)(F)F)cc(C(F)(F)F)c1	·	–	·	·	·	·
Cc1nc2ccccn2c1C(=O)Nc1ccc(Cl)cc1	–	–	–	–	–	·
Cc1nnc(Sc2nc3c(c(=O)n(C)c(=O)n3C)n2Cc2ccccc2Cl)s1	–	17.3	·	–	·	–
CC1CC(C)CN(C(=O)CSc2nc(N)cc(=O)[nH]2)C1 (stereo not drawn)	–	–	–	–	–	·
CN(C)/C=N/c1nc2nccc(-c3cccs3)n2n1	–	16.7	–	–	–	13.8
Cc1ccc(N2NC(=O)/C(=C\c3cc4c(cc3[N+](=O)[O-])OCO4)C2=O)cc1C	–	24.8	–	–	–	–
COCCNC(=O)c1cc2c(=O)n3cccc(C)c3nc2n1C	·	–	–	·	–	·
CN(C)/C=N/c1nc2nccc(-c3ccc(F)cc3)n2n1	–	–	–	–	–	·
CCCc1cc(=O)oc2c(CN3CCN(C)CC3)c(O)c(Cl)cc12	·	50.5	101.1	·	123.3	31.4
Cc1[nH]c2ccccc2c1C(=O)C(=O)NC1CC(=O)N(c2ccc(F)cc2)C1 (stereo not drawn)	·	–	·	·	·	·
Cc1ccc2cc(C#N)c(N3CCCN(S(=O)(=O)c4ccc(F)cc4)CC3)nc2c1	–	18.0	–	–	–	24.8
O=C(Cn1nnc2ccccc21)N/N=C\c1cccs1	–	21.7	–	–	–	–
O=C(Nc1cccc(F)c1)c1ccc(S(=O)(=O)NCC2CCCO2)cc1 (stereo not drawn)	–	21.4	–	–	–	–
Cc1[nH]c(=O)[nH]c(=O)c1S(=O)(=O)Nc1cccc(C(F)(F)F)c1	·	–	·	·	·	·
C/C(=N\OCC(=O)OCC(=O)NC(=O)c1ccccc1)c1ccc2c(c1)OCO2	·	16.7	·	·	·	–
CCOC(=O)c1cc(S(=O)(=O)N2CCN(C3CCCCC3)CC2)cn1C	·	–	·	·	·	·
CCCCN(C)C(=O)c1cccc(OC2CCN(CC(C)(C)C)CC2)c1	·	17.2	·	·	·	–
OCCC1CN(Cc2c(F)cccc2Cl)CCN1C1CCCCC1 (stereo not drawn)	–	–	–	–	–	·
COc1cccc(C2=NOC(C(=O)Nc3cc(C)on3)C2)c1 (stereo not drawn)	–	19.4	–	–	–	–
COc1ccccc1N(C(=O)CNC(=O)c1ccco1)C(C(=O)NCC1CCCO1)c1ccccc1 (stereo not drawn)	·	–	·	·	·	·
SMILES	Hck Nef HTS	RanGTP-Impb inh	Runt-SMMHC FRET	TbHK1 inh	Runt-CBFb FRET	YIC counter
Cc1ccccc1NC(=O)/C(C#N)=C\c1cn(CC(=O)O)c2ccccc12	–	20.0	·	–	·	50.7
O=c1c2cc(NC(=S)N3CCC(N4CCCCC4)CC3)ccc2nc2n1CCCCC2	–	23.2	–	–	–	–
COc1cccc(N2CCN(C(=O)c3cc4c(=O)n(Cc5ccccc5)ccc4nc3C)CC2)c1	·	16.2	·	·	·	–
COc1ccc(C(CNC(=O)c2cc(F)c(F)c(F)c2F)N2CCOCC2)cc1 (stereo not drawn)	–	18.9	–	–	–	–
Cc1ccc(S(=O)(=O)N(C)Cc2ccc(C(=O)N/N=C3\CC(=O)CC(C)(C)C3)cc2)cc1	–	18.6	–	–	–	–
COc1cccc2cc(-c3nc4ccccc4[nH]3)c(=O)oc12	·	–	·	·	·	·
